From ChEMBL document CHEMBL4411287, “Discovery and optimization of a series of 3-substituted indazole derivatives as multi-target kinase inhibitors for the treatment of lung squamous cell carcinoma” (Eur J Med Chem, 2019)

What was measured:
[1] = AUC (0 to t) in ICR(CD-1) mouse at 10 mg/kg, po administered via gavage by triple quadrupole mass spectrometric analysis; assay type: ADME, organism-based; details: in vivo
Outline: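 Oral gavage at 1 mg/mL in 1% Tween80/water to male ICR mice (18-22 g, n=3). Plasma sampled at 0.25, 0.5, 1, 2, 4, 8 and 24 h, protein precipitated with methanol:acetonitrile (1:1) containing internal standard, and quantified by UPLC-triple quadrupole MS. AUC and MRT were taken from per-animal time-concentration curves. Cmax is the maximum plasma level and Tmax the time to reach it.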

[2] = MRT in ICR(CD-1) mouse at 10 mg/kg, po administered via gavage by triple quadrupole mass spectrometric analysis; assay type: ADME, organism-based; details: in vivo
Outline: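 Dosed by gavage at 1 mg/mL in 1% Tween80/water to male ICR mice, 18-22 g, n=3. Blood taken at 0.25, 0.5, 1, 2, 4, 8 and 24 h. Plasma precipitated with methanol:acetonitrile (1:1) containing internal standard, then UPLC-MS/MS on a C18 column with an ammonium acetate/formic acid–acetonitrile gradient. Tmax read directly from the data; MRT calculated per animal from concentration–time curves.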

[3] = biological target: Tyrosine-protein kinase ABL1 (Homo sapiens) (UniProt P00519); test: Inhibition of ABL (unknown origin) at 1000 nM relative to control
[4] = biological target: Ephrin type-A receptor 2 (Homo sapiens) (UniProt P29317); test: Inhibition of EPH-A2 (unknown origin) at 1000 nM relative to control
Outline: (§1)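 Purified recombinant kinase domains run in ELISA on precoated poly(Glu,Tyr) 4:1 (20 µg/mL) with 10 µM ATP in 50 mM HEPES pH 7.4, 50 mM MgCl2, 0.5 mM MnCl2, 0.2 mM Na3VO4, 1 mM DTT; 1% DMSO control; 60 min at 37 °C. Phosphotyrosine read by PY99 antibody, HRP anti-mouse IgG, OPD/H2O2 at 490 nm; inhibition = [1−A490/A490control]×100%; two separate experiments.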

[5] = biological target: Fibroblast growth factor receptor 3 (Homo sapiens) (UniProt P22607); test: Inhibition of FGFR3 (unknown origin) at 1000 nM relative to control; outline: as §1
[6] = biological target: Focal adhesion kinase 1 (Homo sapiens) (UniProt Q05397); test: Inhibition of FAK (unknown origin) at 1000 nM relative to control; outline: as §1
[7] = biological target: Angiopoietin-1 receptor (Homo sapiens) (UniProt Q02763); test: Inhibition of Tie-2 (unknown origin) at 1000 nM relative to control
Outline: (§2)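 ELISA with purified recombinant kinase on plates precoated with poly(Glu,Tyr) 4:1 at 20 µg/mL. ATP 10 µM in HEPES pH 7.4 buffer with MgCl2, MnCl2, Na3VO4 and DTT. Run 60 min at 37 °C. Detected with anti-phosphotyrosine PY99, HRP secondary antibody and o-phenylenediamine, read at 490 nm. Inhibition % = [1 − A490/A490 control]×100. 1% DMSO as negative control.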

[8] = biological target: Tyrosine-protein kinase ABL1 (Homo sapiens) (UniProt P00519); test: Inhibition of ABL (unknown origin) at 100 nM relative to control
[9] = biological target: Macrophage colony-stimulating factor 1 receptor (Homo sapiens) (UniProt P07333); test: Inhibition of CSF-1R (unknown origin) at 100 nM relative to control
[10] = biological target: Mitogen-activated protein kinase 1 (Homo sapiens) (UniProt P28482); test: Inhibition of ERK2 (unknown origin) at 100 nM relative to control
[11] = biological target: Fibroblast growth factor receptor 3 (Homo sapiens) (UniProt P22607); test: Inhibition of FGFR3 (unknown origin) at 100 nM relative to control; outline: as §1
[12] = biological target: Focal adhesion kinase 1 (Homo sapiens) (UniProt Q05397); test: Inhibition of FAK (unknown origin) at 100 nM relative to control; outline: as §1
[13] = biological target: Platelet-derived growth factor receptor beta (Homo sapiens) (UniProt P09619); test: Inhibition of PDGFR-beta (unknown origin) at 100 nM relative to control; outline: as §1
[14] = biological target: Fibroblast growth factor receptor 4 (Homo sapiens) (UniProt P22455); test: Inhibition of FGFR4 (unknown origin) at 10 nM relative to control; outline: as §1
[15] = biological target: Tyrosine-protein kinase JAK1 (Homo sapiens) (UniProt P23458); test: Inhibition of JAK1 (unknown origin) at 10 nM relative to control; outline: as §1
[16] = biological target: Angiopoietin-1 receptor (Homo sapiens) (UniProt Q02763); test: Inhibition of Tie-2 (unknown origin) at 10 nM relative to control; outline: as §2
[17] = system: T1, Discoidin domain-containing receptor 2 (Homo sapiens), Q16832 [I638F]; test: Inhibition of DDR2 I638F mutant phosphorylation in human NCI-H2286 cells after 2 hrs by Western blot analysis; assay type: cell-based
T1 sequence (whole entry): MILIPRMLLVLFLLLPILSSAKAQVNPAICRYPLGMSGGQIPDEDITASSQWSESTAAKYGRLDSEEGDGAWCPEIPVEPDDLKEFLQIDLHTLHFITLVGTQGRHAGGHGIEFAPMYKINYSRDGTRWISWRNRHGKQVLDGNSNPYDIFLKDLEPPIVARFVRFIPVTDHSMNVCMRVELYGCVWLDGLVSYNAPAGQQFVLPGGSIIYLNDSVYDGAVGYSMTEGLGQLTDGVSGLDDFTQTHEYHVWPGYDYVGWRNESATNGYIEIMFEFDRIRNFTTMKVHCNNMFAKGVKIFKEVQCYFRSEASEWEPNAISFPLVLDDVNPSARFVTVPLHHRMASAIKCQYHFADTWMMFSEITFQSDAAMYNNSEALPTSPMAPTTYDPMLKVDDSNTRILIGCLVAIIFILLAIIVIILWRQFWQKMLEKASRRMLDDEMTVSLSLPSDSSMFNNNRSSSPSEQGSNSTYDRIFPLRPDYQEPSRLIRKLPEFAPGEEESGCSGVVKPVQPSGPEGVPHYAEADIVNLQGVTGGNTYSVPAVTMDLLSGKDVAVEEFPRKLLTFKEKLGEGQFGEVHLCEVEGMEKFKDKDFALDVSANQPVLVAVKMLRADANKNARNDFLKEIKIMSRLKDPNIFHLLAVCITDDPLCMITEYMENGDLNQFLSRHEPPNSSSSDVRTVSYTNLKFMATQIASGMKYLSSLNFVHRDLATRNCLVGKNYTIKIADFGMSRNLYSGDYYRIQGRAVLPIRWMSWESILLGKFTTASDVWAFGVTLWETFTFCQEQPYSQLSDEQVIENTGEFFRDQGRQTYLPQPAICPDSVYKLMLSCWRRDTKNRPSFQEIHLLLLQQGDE
Outline: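 NCI-H2286 cells exposed to compound for 2 h at 37 °C and lysed in SDS sample buffer. Lysates run on 10% SDS-PAGE and blotted to nitrocellulose. Membranes probed for phospho- and total DDR2, ERK and Akt, with GAPDH as loading control, and detected by HRP secondary antibody and enhanced chemiluminescence.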

KG-1 = test: Antiproliferative activity against FGFR1 fused human KG1 cells after 72 hrs by CCK8 assay; assay type: functional, cell-based; details: KG-1, 72 h
Outline: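 Cells seeded at low density in growth medium and compounds added the next day. Incubated 72 h, then proliferation read by sulforhodamine B, MTT or CCK-8. IC50 obtained by four-parameter concentration-response curve fitting.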

Sequence of Focal adhesion kinase 1 (Homo sapiens) (Q05397 2-1052 limits assumed): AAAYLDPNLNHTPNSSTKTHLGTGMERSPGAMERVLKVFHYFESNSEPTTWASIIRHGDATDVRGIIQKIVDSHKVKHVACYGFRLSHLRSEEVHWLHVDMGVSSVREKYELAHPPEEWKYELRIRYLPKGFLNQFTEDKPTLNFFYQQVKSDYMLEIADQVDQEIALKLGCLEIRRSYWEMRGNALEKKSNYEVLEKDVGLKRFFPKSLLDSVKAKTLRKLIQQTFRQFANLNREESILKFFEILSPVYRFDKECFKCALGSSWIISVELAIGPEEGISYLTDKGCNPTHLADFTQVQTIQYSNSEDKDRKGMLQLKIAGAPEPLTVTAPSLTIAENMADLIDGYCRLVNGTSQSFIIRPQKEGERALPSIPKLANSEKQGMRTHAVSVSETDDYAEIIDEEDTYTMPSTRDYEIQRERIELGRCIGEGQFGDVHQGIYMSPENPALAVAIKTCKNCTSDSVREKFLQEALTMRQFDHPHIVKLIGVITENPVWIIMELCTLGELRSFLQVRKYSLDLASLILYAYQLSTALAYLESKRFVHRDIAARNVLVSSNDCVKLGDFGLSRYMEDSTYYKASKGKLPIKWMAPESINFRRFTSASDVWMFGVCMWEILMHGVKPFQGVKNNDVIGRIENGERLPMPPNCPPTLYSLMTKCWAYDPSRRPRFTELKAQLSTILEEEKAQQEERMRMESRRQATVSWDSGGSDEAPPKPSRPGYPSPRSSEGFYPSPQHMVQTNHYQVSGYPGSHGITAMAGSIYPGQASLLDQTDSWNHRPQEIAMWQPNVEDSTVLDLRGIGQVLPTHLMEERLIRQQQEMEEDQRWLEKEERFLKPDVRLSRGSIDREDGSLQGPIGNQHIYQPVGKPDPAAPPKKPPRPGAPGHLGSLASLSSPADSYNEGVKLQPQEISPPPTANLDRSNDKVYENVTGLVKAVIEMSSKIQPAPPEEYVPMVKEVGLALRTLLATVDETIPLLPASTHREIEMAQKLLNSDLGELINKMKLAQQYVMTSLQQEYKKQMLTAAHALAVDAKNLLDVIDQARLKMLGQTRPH
Sequence of Angiopoietin-1 receptor (Homo sapiens) (Q02763 whole entry, the tested form may be a part): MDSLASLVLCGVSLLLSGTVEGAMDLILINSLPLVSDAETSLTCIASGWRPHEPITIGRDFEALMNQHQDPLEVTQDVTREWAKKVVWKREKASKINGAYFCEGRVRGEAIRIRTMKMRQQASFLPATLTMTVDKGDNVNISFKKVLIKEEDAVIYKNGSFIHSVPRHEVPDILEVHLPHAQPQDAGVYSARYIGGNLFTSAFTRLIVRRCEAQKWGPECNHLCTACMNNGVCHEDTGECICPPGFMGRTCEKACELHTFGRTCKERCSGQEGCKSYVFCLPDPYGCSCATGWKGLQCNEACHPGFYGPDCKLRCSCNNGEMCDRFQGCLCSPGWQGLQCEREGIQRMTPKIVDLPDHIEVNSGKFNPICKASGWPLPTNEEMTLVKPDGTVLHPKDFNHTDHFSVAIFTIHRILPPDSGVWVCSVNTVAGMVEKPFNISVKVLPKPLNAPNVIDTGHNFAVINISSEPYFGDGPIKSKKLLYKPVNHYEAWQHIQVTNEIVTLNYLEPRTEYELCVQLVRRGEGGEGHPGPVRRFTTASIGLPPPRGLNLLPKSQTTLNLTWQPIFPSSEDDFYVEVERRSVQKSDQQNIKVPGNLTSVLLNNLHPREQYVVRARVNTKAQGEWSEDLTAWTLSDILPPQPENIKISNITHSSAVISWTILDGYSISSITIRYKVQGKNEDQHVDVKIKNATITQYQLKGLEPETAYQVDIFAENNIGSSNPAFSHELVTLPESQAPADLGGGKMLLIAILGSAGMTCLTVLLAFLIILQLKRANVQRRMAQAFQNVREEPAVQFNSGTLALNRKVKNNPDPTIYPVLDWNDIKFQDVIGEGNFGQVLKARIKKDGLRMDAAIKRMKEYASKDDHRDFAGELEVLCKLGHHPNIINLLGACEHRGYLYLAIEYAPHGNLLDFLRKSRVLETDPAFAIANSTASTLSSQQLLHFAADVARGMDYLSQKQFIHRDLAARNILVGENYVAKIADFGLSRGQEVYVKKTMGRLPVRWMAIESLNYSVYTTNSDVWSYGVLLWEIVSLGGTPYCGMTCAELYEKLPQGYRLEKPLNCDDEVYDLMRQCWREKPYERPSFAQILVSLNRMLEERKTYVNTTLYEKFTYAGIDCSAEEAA
Sequence of Tyrosine-protein kinase ABL1 (Homo sapiens) (P00519 whole entry): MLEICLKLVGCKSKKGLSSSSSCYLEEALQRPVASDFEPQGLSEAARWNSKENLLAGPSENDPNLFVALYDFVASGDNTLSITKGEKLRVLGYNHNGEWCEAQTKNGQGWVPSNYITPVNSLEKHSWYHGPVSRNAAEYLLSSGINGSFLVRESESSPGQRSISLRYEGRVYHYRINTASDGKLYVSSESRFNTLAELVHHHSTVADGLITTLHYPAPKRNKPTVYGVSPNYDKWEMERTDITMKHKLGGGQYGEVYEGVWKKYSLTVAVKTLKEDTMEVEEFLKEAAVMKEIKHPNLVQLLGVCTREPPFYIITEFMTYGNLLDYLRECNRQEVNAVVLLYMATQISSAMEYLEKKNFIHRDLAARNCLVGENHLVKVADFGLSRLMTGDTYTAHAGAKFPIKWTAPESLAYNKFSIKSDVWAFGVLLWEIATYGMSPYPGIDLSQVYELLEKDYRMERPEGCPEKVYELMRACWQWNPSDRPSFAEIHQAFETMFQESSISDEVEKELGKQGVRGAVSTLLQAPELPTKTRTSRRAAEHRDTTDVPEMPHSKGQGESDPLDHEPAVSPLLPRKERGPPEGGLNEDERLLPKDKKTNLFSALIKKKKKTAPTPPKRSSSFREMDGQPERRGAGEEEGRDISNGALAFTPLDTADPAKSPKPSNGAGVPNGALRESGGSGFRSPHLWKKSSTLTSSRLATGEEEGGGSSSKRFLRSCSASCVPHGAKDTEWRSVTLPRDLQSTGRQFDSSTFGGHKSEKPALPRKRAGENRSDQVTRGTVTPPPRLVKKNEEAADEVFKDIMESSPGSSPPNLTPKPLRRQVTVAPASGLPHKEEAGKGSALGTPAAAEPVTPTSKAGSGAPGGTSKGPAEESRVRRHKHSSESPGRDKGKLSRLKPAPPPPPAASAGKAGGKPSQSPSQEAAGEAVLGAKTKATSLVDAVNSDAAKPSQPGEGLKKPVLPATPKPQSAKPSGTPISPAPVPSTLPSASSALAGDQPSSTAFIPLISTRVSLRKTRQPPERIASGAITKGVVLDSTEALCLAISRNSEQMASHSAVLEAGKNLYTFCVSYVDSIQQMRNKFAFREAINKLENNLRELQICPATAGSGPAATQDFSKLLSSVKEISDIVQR
Sequence of Fibroblast growth factor receptor 3 (Homo sapiens) (P22607 23-806 limits assumed): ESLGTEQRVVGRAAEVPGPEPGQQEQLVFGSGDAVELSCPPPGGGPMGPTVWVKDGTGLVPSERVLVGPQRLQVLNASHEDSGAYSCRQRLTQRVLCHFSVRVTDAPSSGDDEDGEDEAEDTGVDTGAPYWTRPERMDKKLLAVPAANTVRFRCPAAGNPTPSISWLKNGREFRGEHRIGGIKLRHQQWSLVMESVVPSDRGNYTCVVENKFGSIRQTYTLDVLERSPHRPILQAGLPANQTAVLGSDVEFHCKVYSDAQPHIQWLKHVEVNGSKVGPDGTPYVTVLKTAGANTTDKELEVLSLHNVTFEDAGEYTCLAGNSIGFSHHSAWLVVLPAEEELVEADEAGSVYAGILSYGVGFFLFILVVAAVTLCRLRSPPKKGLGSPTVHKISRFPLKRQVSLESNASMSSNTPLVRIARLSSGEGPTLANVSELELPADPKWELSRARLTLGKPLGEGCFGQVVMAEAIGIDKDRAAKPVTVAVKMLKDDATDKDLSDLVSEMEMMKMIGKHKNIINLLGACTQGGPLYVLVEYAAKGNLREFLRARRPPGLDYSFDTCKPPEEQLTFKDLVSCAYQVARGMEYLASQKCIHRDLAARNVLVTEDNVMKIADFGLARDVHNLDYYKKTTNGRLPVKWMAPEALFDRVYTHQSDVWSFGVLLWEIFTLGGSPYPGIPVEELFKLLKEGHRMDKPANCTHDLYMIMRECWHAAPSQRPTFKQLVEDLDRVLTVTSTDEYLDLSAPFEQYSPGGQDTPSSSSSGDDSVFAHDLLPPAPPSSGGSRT
Sequence of Fibroblast growth factor receptor 4 (Homo sapiens) (P22455 22-802 limits assumed): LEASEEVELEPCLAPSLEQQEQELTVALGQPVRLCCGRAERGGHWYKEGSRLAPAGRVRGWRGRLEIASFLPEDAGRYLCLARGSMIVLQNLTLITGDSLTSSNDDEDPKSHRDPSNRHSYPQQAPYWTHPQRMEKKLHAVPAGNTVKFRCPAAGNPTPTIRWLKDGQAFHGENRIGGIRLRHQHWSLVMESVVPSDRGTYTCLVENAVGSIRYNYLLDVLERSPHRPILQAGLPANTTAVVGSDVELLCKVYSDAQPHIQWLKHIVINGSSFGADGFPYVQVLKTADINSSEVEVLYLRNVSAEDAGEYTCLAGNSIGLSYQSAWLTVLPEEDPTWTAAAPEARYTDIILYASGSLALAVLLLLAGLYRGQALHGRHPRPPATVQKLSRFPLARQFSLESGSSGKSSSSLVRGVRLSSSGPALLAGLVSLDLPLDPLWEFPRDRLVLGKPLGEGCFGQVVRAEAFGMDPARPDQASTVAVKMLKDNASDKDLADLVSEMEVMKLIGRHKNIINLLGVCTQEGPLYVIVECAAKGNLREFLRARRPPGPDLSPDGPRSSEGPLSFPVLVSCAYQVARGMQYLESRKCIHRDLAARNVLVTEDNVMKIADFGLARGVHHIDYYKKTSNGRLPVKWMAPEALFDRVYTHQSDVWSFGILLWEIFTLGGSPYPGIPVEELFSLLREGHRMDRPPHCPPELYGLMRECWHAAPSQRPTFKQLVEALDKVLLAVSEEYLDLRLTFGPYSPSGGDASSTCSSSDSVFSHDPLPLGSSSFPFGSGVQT

## Cc1ccc(C(=O)Nc2cccc(C(F)(F)F)c2)cc1-c1ccc2c(-c3cnn(C4CC4)c3)n[nH]c2c1
[1]
  AUC(0-t): 7640 ng·h/mL
[2]
  MRT: 5.71 h
[3]
  inhibition: 100%
[4]
  inhibition: 100%
[5]
  inhibition: 94.2%
[6]
  inhibition: 81.7%
[7]
  inhibition: 83.6%
[8]
  inhibition: 100%
[9]
  inhibition: 83.4%
[10]
  inhibition: 2.5%
[11]
  inhibition: 82%
[12]
  inhibition: 8.4%
[13]
  inhibition: 99.1%
[14]
  inhibition: 8.1%
[15]
  inhibition: 0.2%
[16]
  inhibition: 10.4%
[17]
  inhibition: Dose-dependent effect
KG-1
  IC50: 0.108 µM
